Measurements reported in ChEMBL document CHEMBL4725470, “Synthesis and Biological Evaluation of Pyrroloindolines as Positive Allosteric Modulators of the α1β2γ2 GABA Receptor” (ACS Med Chem Lett, 2020).
Activity calls are given as the source filed them. The rule behind the calls is not given here.

Assays:
[1] = molecular target: T1, GABA-A receptor; alpha-1/beta-2/gamma-2 (Homo sapiens) (UniProt P14867+P47870+P18507); experiment: Positive allosteric modulator activity at human alpha1beta2Sgamma2S GABA-A receptor expressed in Xenopus laevis oocytes assessed as potentiation of EC10 GABA response by two electrode voltage-clamp assay relative to control; format: cell-based; settings: Oocyte
Outline: (§1)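 Same sequence as the EC50 potentiation protocol: baseline GABA doses, ligand alone, 30 s incubation, then coapplication, then two GABA check doses. Here 40 μM PAM is coapplied with an EC10–15 GABA dose. The EC10–15 for each mutant receptor was verified from full GABA dose–response curves.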

[2] = molecular target: T1, GABA-A receptor; alpha-1/beta-2/gamma-2 (Homo sapiens); experiment: Agonist activity at human alpha1beta2Sgamma2S GABA-A receptor expressed in Xenopus laevis oocytes by two electrode voltage-clamp assay; format: cell-based; settings: Oocyte, filed as agonist
Outline: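 Test ligand applied alone at 40 μM to oocytes expressing human α1β2γ2 receptors. Current read by two-electrode voltage clamp and compared with GABA EC50 responses recorded in the same sequence.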

[3] = Positive allosteric modulator activity at rat alpha1beta2gamma2L GABA-A receptor expressed in Xenopus laevis oocytes in presence of EC2-5 GABA by two-electrode voltage clamp assay; format: cell-based; settings: Oocyte
[4] = molecular target: T1, GABA-A receptor; alpha-1/beta-2/gamma-2 (Homo sapiens); experiment: Positive allosteric modulator activity at human alpha1beta2Sgamma2S GABA-A receptor expressed in Xenopus laevis oocytes in presence of EC50 GABA by two electrode voltage-clamp assay; format: cell-based; settings: Oocyte, filed as positive allosteric modulator
[5] = molecular target: GABA-A receptor; GABA-A site (alpha1/beta2 interface) (Homo sapiens) (UniProt P14867+P47870); experiment: Positive allosteric modulator activity at human alpha1beta2S GABA-A receptor expressed in Xenopus laevis oocytes assessed as potentiation of EC50 GABA response at 40 uM by two electrode voltage-clamp assay relative to control; format: cell-based; settings: Oocyte
Outline: (§2)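 Two-electrode voltage clamp in oocytes. Three GABA EC50 applications set the baseline. The test ligand alone is then given at 40 μM, followed after a 30 s incubation by GABA EC50 plus 40 μM ligand. Two further GABA EC50 doses check receptor function after modulation. Result is the percent change relative to the GABA-only baseline.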

[6] = system: Oocyte; experiment: Positive allosteric modulator activity at human GABA-A receptor alpha1beta2Sgamma2S Q88C mutant expressed in Xenopus laevis oocytes assessed as potentiation of EC10 GABA response by two electrode voltage-clamp assay relative to control; format: cell-based; settings: filed as positive allosteric modulator; outline: as §1
[7] = molecular target: T1, GABA-A receptor; alpha-1/beta-2/gamma-2 (Homo sapiens); experiment: Positive allosteric modulator activity at human alpha1beta2Sgamma2S GABA-A receptor expressed in Xenopus laevis oocytes assessed as potentiation of EC50 GABA response at 40 uM by two electrode voltage-clamp assay relative to control; format: cell-based; settings: Oocyte; outline: as §2
[8] = system: Oocyte; experiment: Positive allosteric modulator activity at human GABA-A receptor alpha1beta2Sgamma2S H129R mutant expressed in Xenopus laevis oocytes assessed as potentiation of EC10 GABA response by two electrode voltage-clamp assay relative to control; format: cell-based; settings: filed as positive allosteric modulator; outline: as §1
[9] = system: Oocyte; experiment: Positive allosteric modulator activity at human GABA-A receptor alpha1beta2Sgamma2S S297I/N289I/S319I triple mutant expressed in Xenopus laevis oocytes assessed as potentiation of EC10 GABA response by two electrode voltage-clamp assay relative to control; format: cell-based; outline: as §1
[10] = system: Oocyte; experiment: Positive allosteric modulator activity at human GABA-A receptor alpha1beta2Sgamma2S Y209Q mutant expressed in Xenopus laevis oocytes assessed as potentiation of EC10 GABA response by two electrode voltage-clamp assay relative to control; format: cell-based; settings: filed as positive allosteric modulator; outline: as §1
[11] = molecular target: T2, GABA-A receptor; alpha-1/beta-2/gamma-2 (Homo sapiens, UniProt P14867+P18507+P47870); experiment: Positive allosteric modulator activity at human alpha1beta2Sgamma2S GABA-A receptor expressed in Xenopus laevis oocytes in presence of EC5 GABA by two electrode voltage-clamp assay; format: cell-based, Oocyte
T2 sequence (P14867 whole entry): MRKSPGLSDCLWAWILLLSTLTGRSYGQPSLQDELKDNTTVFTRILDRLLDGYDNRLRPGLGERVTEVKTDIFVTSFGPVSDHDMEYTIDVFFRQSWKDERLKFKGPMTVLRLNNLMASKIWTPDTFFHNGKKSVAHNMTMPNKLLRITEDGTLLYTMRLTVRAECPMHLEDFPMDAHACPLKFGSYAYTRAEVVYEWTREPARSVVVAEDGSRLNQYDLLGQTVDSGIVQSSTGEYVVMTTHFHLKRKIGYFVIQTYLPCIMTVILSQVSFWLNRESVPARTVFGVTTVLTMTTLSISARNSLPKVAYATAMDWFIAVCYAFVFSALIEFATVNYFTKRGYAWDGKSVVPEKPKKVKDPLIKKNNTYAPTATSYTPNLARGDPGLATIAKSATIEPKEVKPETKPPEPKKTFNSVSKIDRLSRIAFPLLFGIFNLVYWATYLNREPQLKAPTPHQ
T2 sequence (P47870 whole entry): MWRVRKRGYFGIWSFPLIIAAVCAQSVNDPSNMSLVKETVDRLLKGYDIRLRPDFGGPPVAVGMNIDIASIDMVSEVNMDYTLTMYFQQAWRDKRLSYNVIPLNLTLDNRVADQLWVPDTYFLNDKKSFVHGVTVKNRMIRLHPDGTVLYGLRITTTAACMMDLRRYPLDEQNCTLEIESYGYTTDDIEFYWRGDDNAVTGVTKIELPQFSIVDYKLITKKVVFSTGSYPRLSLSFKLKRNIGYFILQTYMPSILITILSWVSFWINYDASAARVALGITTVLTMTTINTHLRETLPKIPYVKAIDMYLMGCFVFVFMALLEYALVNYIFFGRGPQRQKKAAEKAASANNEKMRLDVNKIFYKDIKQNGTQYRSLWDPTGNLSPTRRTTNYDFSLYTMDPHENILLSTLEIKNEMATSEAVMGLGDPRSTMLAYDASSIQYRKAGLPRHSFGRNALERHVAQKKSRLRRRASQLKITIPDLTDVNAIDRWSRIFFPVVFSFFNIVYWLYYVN
T2 sequence (P18507 whole entry): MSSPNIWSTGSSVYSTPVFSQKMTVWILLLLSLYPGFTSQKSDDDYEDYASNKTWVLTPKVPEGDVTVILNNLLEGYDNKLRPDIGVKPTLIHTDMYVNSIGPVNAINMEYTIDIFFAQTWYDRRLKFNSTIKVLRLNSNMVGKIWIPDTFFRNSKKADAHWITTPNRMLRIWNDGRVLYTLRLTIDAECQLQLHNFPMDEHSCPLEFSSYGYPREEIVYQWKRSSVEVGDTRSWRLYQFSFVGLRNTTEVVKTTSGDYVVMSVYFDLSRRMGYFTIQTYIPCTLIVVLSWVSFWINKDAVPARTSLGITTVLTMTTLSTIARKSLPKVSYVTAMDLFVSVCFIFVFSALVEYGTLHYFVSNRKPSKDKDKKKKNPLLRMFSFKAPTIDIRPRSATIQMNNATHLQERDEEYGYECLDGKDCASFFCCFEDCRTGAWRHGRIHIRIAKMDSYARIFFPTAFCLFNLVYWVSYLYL
Outline: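 Modulator dose–response with each concentration coapplied with GABA EC5. The peak current at GABA EC5 alone was subtracted from all responses, and the EC50 was taken from the fitted curve.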

[12] = filed as positive allosteric modulator

Q: For `CN1CC[C@]2(O)c3cc(I)ccc3N(C)[C@]12c1ccccc1`, which Activity [1, 12] is on record?
A: The Activity was 231%.

Q: What about the Activity [2] of the same compound?
A: The Activity was “Active”.

Q: For `Cc1ccc(-c2nc3ccc(C)cn3c2CC(=O)N(C)C)cc1` [ZOLPIDEM], which EC50 [3] is on record?
A: The EC50 was 340 nM.

Q: For `CN1CC[C@]2(F)c3ccccc3N(C)[C@]12c1ccccc1`, which Activity [1, 12] is on record?
A: The Activity was 100%.

Q: For `CN1c2ccccc2[C@@]2(O)CCN(C(=O)OCc3ccccc3)[C@@]12c1ccccc1`, which Activity [1] is on record?
A: The Activity was 9.6%.

Q: With `CN1CC[C@]2(O)c3ccccc3N(C)[C@]12c1ccccc1` (racemic) as the compound, how does the Activity [4] read?
A: Its Activity is “Active”.

Q: What about the Activity [5] of the same compound?
A: Its Activity is 28%.

Q: And the Activity [6]?
A: The Activity was “Active”.

Q: And the Activity [7]?
A: Its Activity is 17%.

Q: And the Activity [8]?
A: The Activity was “Active”.

Q: What about the Activity [1, 12] of the same compound?
A: Its Activity is 62%.

Q: What about the Activity [9] of the same compound?
A: The Activity was 1%.

Q: What about the Activity [10] of the same compound?
A: Its Activity is “Active”.

Q: With `CO[C@]12CCN(C)[C@@]1(c1ccccc1)N(C)c1ccccc12` as the compound, how does the Activity [1] read?
A: The Activity was 21%.

Q: With `CN1CC[C@@]2(O)c3ccccc3N(C)[C@@]12c1ccccc1` as the compound, how does the Activity [5] read?
A: Its Activity is 9.2%.

Q: Which Activity [1] does the source give for `CN1CC[C@@]2(O)c3cc(N4CCOCC4)ccc3N(C)[C@@]12c1ccccc1` here?
A: The Activity was -4.8%.

Q: For `CN1CC[C@]2(O)c3cc(C(F)(F)F)ccc3N(C)[C@]12c1ccccc1`, which Activity [1, 12] is on record?
A: The Activity was 108%.

Q: Which Activity [1, 12] does the source give for `CN1CC[C@@]2(O)c3ccccc3N(C)[C@@]12c1ccc(Br)cc1` here?
A: Its Activity is 155%.

Q: Which EC50 [11] does the source give for `CN1CC[C@]2(O)c3ccccc3N(C)[C@]12c1ccccc1` [listing 1 of 2 here] here?
A: The EC50 was 110000 nM.

Q: With `CCN(CC)CCN1C(=O)CN=C(c2ccccc2F)c2cc(Cl)ccc21` [FLURAZEPAM] as the compound, how does the EC50 [3] read?
A: The EC50 was 270 nM.

Q: For `CN1CC[C@]2(O)c3cc(Br)ccc3N(C)[C@]12c1ccccc1`, which Activity [1, 12] is on record?
A: The Activity was 213%.

Q: What about the Activity [2] of the same compound?
A: Its Activity is “Active”.

Q: For `CN1CC[C@]2(O)c3ccccc3N(C)[C@]12c1ccc(Br)cc1`, which Activity [1, 12] is on record?
A: The Activity was 98%.

Q: For `COc1ccc([C@@]23N(C)CC[C@]2(O)c2ccccc2N3C)cc1` (racemic), which Activity [1] is on record?
A: Its Activity is “inactive”.

Q: For `COc1ccc2c(c1)[C@@]1(O)CCN(C)[C@@]1(c1ccccc1)N2C`, which Activity [1] is on record?
A: Its Activity is 17%.

Q: With `CN1CC[C@]2(O)c3ccccc3N(C)[C@]12c1ccccc1` [listing 2 of 2 here] as the compound, how does the Activity [5] read?
A: Its Activity is 17%.

Q: What about the Activity [7] of the same compound?
A: The Activity was 16%.

Q: And the Activity [1, 12]?
A: Its Activity is 125%.

Q: For `CN1c2ccccc2[C@@]2(O)CCN[C@@]12c1ccccc1`, which Activity [1, 12] is on record?
A: The Activity was 41%.
